pIC50: −log10 of the molar value. The source made the active and inactive calls. The rule behind the calls is not given here.
Key:
[1] = molecular target: C-X-C chemokine receptor type 4 (Homo sapiens, UniProt P61073); experiment: Displacement of [125I]CXCL12 from human CXCR4 expressed in HEK293 cell membranes after 1.5 hrs by Topcount method
[2] = Acute toxicity in sc dosed C57BL/6 mouse assessed as maximum tolerated dose by measuring mortality; type: organism-based; conditions: in vivo
Outline: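 Male C57BL/6 or ICR mice (n = 3/group) dosed subcutaneously with escalating doses, low to high; MTD taken as highest dose giving zero mortality (0/3).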

[3] = molecular target: C-C chemokine receptor type 5 (Homo sapiens) (UniProt P51681); experiment: Antagonist activity at human CCR5 expressed in CHOK1 cells assessed as inhibition of CCL3-induced cAMP accumulation at 10 uM preincubated for 30 mins followed agonist addition measured after 30 to 60 mins; type: functional, cell-based
Sequence of C-C chemokine receptor type 5 (Homo sapiens) (P51681 whole entry, looked up): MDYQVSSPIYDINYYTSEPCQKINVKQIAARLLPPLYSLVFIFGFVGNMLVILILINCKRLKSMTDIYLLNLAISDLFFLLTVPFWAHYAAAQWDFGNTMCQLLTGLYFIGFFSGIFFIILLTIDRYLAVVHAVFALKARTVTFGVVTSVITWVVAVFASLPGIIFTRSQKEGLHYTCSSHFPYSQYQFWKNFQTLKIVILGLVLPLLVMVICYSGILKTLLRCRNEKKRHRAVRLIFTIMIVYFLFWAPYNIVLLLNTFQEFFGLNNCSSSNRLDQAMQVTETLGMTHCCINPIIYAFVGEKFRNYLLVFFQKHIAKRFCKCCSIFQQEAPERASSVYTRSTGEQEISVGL
Outline: (§1)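 GPCR cAMP assay with a single test concentration of 10 μM; result expressed as percentage inhibition for each chemokine receptor.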

[4] = molecular target: C-C chemokine receptor type 7 (Homo sapiens) (UniProt P32248); experiment: Antagonist activity at human CCR7 expressed in CHOK1 cells assessed as inhibition of CCL19-induced cAMP accumulation at 10 uM preincubated for 30 mins followed agonist addition measured after 30 to 60 mins; type: functional, cell-based; outline: as §1
Sequence of C-C chemokine receptor type 7 (Homo sapiens) (P32248 whole entry): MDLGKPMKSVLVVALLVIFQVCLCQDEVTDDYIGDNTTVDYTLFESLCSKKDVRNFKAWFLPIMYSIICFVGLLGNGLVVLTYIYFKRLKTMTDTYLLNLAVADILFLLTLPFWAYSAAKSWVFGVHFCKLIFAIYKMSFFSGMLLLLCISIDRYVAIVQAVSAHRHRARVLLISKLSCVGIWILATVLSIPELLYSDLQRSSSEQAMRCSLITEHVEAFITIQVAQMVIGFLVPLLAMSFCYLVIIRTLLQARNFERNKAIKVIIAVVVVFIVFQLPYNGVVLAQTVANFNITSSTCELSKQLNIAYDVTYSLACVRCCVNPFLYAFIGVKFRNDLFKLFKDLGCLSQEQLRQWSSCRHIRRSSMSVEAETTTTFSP

[5] = molecular target: C-X-C chemokine receptor type 1 (Homo sapiens) (UniProt P25024); experiment: Antagonist activity at human CXCR1 expressed in CHOK1 cells assessed as inhibition of interleukin-8-induced cAMP accumulation at 10 uM preincubated for 30 mins followed agonist addition measured after 30 to 60 mins; type: functional, cell-based; outline: as §1
Sequence of C-X-C chemokine receptor type 1 (Homo sapiens) (P25024 whole entry): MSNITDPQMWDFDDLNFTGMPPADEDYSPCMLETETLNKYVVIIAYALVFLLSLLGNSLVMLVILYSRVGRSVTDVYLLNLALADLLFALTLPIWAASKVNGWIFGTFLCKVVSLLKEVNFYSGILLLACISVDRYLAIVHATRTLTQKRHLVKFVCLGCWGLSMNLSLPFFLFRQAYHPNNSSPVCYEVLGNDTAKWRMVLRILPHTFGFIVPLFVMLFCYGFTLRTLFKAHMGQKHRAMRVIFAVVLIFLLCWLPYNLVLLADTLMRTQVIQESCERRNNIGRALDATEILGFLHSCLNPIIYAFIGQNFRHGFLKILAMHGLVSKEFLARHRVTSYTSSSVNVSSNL

[6] = AUC (0 to 4 hrs) in C57BL/6 mouse at 6 mg/kg, sc measured up to 4 hrs post dose by LC-MS/MS analysis; type: ADME, organism-based; design: dose 6 mg/kg, time < 4 hr, route subcutaneous; conditions: in vivo
Outline: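 Male C57BL/6 mice (23.4–25.4 g), quarantined one week, non-fasted, n = 3; single SC dose of 6 mg/kg in 100% saline. Blood taken by cardiac puncture at 0, 0.03, 0.08, 0.25, 1, 1.5, 2 and 4 h and stored at -80 °C. Plasma analysed by LC–MS/MS; parameters from non-compartmental analysis; mean ± SD.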

[7] = system: Mus musculus; experiment: Induction hematopoietic stem cell mobilization in C57BL/6 mouse assessed as increase in CXCR4+ cells in blood at 50 mg/kg, sc measured after 2 hrs by APC-conjugated anti-CXCR4-staining based flow cytometry relative to vehicle control; type: functional, organism-based
Outline: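 Male C57BL/6 mice, 8–10 weeks old, given a single SC injection at escalating doses of 1, 6, 20, 35 and 50 mg/kg. Blood collected 2 h later and stained with antibodies including APC-anti-CXCR4. CXCR4⁺ cells counted by flow cytometry, at least 60,000 events per sample. n = 3 per group; mean ± SEM; t test against vehicle.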

[8] = system: Mus musculus; experiment: Induction of hematopoietic stem cell mobilization in C57BL/6 mouse PBMC assessed as increase in CFU-GM colonies at 35 mg/kg, sc administered on day 5 post G-CSF addition measured after 2 hrs post dose by colony forming assay; type: functional, organism-based
Outline: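 Male C57BL/6 mice received G-CSF 100 µg/kg SC daily for 4 days. On day 5 they received G-CSF plus compound SC (6 or 35 mg/kg). Heparinized blood taken 2 h later; PBMCs isolated and cultured in methylcellulose medium for 10–14 days. CFU-GM colonies (aggregates of ≥50 cells) counted under an inverted microscope. 8–12 mice per group; mean ± SEM; t test against G-CSF alone.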

[9] = molecular target: Voltage-dependent N-type calcium channel subunit alpha-1B (Rattus norvegicus) (UniProt Q02294); experiment: Displacement of [125I]omega-conotoxin GVIA from rat brain Cav2.2 at 10 uM after 30 mins by scintillation counting
Sequence of Voltage-dependent N-type calcium channel subunit alpha-1B (Rattus norvegicus) (Q02294 whole entry, looked up): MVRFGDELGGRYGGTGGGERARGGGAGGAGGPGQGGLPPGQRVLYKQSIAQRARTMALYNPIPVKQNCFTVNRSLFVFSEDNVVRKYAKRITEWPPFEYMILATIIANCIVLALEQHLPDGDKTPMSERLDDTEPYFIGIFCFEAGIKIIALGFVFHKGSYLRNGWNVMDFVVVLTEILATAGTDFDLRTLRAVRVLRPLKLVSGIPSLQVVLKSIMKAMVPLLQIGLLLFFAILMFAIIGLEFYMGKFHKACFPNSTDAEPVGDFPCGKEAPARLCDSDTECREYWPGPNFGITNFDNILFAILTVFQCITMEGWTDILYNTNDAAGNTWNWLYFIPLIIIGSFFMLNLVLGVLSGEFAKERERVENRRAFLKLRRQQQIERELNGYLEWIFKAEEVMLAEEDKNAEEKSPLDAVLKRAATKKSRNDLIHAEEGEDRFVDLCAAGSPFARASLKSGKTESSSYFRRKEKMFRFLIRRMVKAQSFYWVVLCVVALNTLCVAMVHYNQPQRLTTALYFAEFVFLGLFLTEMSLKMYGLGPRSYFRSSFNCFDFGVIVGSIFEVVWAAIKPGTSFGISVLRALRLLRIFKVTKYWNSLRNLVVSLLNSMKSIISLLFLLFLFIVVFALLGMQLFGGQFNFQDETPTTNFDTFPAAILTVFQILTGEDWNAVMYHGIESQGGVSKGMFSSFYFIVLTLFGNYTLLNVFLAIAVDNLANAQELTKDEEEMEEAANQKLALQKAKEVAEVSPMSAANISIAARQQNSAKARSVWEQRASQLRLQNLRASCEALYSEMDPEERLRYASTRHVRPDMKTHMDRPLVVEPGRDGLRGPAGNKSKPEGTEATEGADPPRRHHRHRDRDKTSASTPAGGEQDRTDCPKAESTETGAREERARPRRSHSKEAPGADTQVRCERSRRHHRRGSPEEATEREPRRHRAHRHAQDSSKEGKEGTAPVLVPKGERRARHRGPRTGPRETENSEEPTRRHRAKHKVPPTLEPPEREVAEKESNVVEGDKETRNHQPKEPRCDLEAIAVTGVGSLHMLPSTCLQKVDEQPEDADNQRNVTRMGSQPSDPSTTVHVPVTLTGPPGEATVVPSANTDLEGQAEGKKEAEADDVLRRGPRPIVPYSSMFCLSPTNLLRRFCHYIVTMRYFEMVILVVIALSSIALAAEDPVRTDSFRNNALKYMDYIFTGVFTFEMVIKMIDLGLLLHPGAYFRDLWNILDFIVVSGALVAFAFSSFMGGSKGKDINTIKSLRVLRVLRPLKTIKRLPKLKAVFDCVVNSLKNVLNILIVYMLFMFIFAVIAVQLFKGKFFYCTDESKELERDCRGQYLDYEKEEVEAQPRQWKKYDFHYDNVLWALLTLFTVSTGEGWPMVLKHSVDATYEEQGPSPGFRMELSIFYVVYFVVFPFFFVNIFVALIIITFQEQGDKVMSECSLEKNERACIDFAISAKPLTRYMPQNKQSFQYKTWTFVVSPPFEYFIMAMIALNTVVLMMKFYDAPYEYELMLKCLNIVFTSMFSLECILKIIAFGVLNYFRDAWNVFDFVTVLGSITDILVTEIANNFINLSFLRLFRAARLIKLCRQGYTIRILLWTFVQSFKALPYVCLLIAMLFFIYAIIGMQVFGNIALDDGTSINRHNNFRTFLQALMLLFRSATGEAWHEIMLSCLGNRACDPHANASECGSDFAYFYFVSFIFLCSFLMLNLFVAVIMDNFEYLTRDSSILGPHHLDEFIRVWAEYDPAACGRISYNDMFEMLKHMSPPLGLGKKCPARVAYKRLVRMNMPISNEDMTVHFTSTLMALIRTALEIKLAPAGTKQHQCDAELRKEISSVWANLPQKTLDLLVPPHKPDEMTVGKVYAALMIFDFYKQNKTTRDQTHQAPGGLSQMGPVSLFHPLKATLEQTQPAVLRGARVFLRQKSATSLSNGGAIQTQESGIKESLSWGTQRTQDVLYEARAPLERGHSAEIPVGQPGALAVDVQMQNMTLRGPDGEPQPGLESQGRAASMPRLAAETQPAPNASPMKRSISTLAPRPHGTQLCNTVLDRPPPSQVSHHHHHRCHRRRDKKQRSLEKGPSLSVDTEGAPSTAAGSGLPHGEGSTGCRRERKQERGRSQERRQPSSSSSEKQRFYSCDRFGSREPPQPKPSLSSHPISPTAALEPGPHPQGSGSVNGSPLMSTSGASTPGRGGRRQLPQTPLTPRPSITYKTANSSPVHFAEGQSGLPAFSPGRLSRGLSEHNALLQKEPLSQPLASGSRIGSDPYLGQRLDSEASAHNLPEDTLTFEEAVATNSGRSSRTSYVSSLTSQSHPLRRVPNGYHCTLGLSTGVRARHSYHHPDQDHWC

[10] = molecular target: Cytochrome P450 2C9 (Homo sapiens, UniProt P11712); experiment: Inhibition of human liver microsomal CYP2C9; type: ADME
[11] = molecular target: Cytochrome P450 2C19 (Homo sapiens, UniProt P33261); experiment: Inhibition of human liver microsomal CYP2C19; type: ADME
Sequence of Cytochrome P450 2C19 (P33261 whole entry): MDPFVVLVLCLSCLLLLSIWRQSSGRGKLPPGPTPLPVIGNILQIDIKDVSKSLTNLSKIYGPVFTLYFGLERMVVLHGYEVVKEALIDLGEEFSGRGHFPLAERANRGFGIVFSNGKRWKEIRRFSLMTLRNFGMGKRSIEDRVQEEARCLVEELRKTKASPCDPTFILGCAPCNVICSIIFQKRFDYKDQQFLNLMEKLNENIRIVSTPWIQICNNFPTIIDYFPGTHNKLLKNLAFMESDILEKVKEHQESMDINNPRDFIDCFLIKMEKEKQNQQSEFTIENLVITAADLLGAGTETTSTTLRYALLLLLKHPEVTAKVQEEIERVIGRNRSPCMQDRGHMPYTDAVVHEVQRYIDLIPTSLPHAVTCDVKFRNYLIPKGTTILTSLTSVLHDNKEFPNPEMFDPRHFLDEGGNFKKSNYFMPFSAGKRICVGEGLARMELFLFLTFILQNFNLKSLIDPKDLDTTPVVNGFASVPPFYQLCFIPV

[12] = molecular target: Cytochrome P450 2D6 (Homo sapiens, UniProt P10635); experiment: Inhibition of human liver microsomal CYP2D6; type: ADME
Sequence of Cytochrome P450 2D6 (P10635 whole entry): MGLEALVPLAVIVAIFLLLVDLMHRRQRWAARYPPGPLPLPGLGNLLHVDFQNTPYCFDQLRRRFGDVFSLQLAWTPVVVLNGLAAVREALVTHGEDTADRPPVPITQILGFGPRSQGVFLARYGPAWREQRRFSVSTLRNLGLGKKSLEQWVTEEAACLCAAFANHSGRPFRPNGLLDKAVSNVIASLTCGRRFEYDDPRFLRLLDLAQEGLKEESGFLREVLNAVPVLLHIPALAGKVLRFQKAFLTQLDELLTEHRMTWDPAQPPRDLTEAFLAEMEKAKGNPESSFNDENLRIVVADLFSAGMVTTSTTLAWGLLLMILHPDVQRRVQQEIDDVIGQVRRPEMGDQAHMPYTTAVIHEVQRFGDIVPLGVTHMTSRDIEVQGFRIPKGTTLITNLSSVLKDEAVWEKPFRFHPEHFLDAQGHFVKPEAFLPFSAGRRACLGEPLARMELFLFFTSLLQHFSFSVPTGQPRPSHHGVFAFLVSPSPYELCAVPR

[13] = molecular target: Cytochrome P450 2E1 (Homo sapiens, UniProt P05181); experiment: Inhibition of human liver microsomal CYP2E1; type: ADME
Sequence of Cytochrome P450 2E1 (P05181 whole entry): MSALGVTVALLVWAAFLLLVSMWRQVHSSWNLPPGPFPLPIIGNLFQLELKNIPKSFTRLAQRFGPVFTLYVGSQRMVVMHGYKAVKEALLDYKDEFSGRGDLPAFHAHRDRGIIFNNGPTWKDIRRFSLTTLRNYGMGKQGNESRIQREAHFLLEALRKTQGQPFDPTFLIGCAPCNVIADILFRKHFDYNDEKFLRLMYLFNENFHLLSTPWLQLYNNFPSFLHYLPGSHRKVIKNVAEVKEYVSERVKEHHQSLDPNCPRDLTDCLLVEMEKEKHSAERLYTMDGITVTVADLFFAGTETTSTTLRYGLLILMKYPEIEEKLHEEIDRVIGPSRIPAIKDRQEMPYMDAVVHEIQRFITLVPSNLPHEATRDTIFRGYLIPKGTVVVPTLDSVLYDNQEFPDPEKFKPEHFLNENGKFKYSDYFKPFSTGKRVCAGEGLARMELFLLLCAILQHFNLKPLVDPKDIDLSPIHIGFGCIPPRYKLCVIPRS

[14] = system: Mus musculus; experiment: In vivo antagonist activity at CXCR4 in C57BL/6 mouse assessed as induction of neutrophils molization at 35 mg/kg, sc measured after 2 hrs relative to AMD3100; type: functional; design: scale not given: the % may be the effect or the level left
Outline: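 C57BL/6 mice given a single SC injection at 6 or 35 mg/kg. Blood collected 2 h after dosing and analysed for total white blood cells, neutrophils, lymphocytes and monocytes.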

[15] = system: Mus musculus; experiment: In vivo antagonist activity at CXCR4 in C57BL/6 mouse assessed as induction of monocytes molization at 35 mg/kg, sc measured after 2 hrs relative to untreated control; type: functional
[16] = system: Rattus norvegicus; experiment: Hepatotoxicity in Sprague-Dawley rat assessed as effect on liver weight at 50 mg/kg/day, sc administered for 14 days relative to control; type: toxicity, organism-based; conditions: in vivo, 336 h
Outline: (§2)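 Non-GLP 14-day repeated-dose study in SD rats given 50 mg/kg/day SC. Major organs (liver, kidney, lung, heart) compared with vehicle for size, weight and colour. Blood analysed for hematological and biochemical parameters.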

[17] = system: Rattus norvegicus; experiment: Renal toxicity in Sprague-Dawley rat assessed as effect on kidney weight at 50 mg/kg/day, sc administered for 14 days relative to control; type: organism-based; conditions: in vivo, 336 h; outline: as §2
[18] = system: Rattus norvegicus; experiment: Toxicity in Sprague-Dawley rat assessed as effect on lung weight at 50 mg/kg/day, sc administered for 14 days relative to control; type: organism-based; conditions: in vivo, 336 h; outline: as §2
[19] = system: Rattus norvegicus; experiment: Cardiotoxicity in Sprague-Dawley rat assessed as effect on heart weight at 50 mg/kg/day, sc administered for 14 days relative to control; type: toxicity, organism-based; conditions: in vivo, 336 h; outline: as §2
[20] = system: Rattus norvegicus; experiment: Hepatotoxicity in Sprague-Dawley rat assessed as effect on liver color at 50 mg/kg/day, sc administered for 14 days relative to control; type: toxicity, organism-based; conditions: in vivo, 336 h; outline: as §2
[21] = system: Mus musculus; experiment: Induction of hematopoietic stem cell mobilization in C57BL/6 mouse assessed as increase in CFU-GM colonies from PBMC at 6 mg/kg, sc administered on day 5 post 100 ug/kg/day G-CSF addition for 4 days measured after 2 hrs post compound dose by colony forming assay relative to G-CSF alone; type: functional
Outline: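 Male C57BL/6 mice given G-CSF 100 µg/kg SC daily for 4 days. On day 5, G-CSF was co-injected SC with compound. Heparinized blood taken 2 h later; PBMCs isolated and cultured in methylcellulose medium for 10–14 days. CFU-GM colonies (aggregates of ≥50 cells) counted under an inverted microscope. Mean ± SEM, 8–12 mice per group, t test.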

[22] = system: Rattus norvegicus; experiment: Toxicity in Sprague-Dawley rat assessed as effect on hematology parameters at 50 mg/kg/day, sc administered for 14 days relative to control; type: organism-based; conditions: in vivo, 336 h; outline: as §2
[23] = system: Rattus norvegicus; experiment: Renal toxicity in Sprague-Dawley rat assessed as effect on kidney histology parameters up to 100 mg/kg/day, sc after 24 hrs by H and E staining based microscopy; type: organism-based; conditions: in vivo
Outline: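 Acute kidney histology study in SD rats at doses up to 100 mg/kg. Renal tissue compared with controls by photomicrographs.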

`Cc1cc(NC2CCN(C(=O)CCNCC(=O)O)CC2)nc(NCc2cn(CCCNCCCNC3CCCCC3)nn2)n1` gave a pIC50 [1] of 7.47, an MTD [2] of 75 mg/kg and an Efficacy [3] of 0.5%. It also gave an Efficacy [4] of -4.2%, an Efficacy [5] of 0.3% and an AUC(0-t) at 4 h [6] of 13500 ng·h/mL. The Activity [7] was “inactive”, the Activity [8] was “Active” and the inhibition [9] was 73%. The pIC50 [10] was under 4.00, the pIC50 [11] was under 4.00 and the pIC50 [12] was under 4.00. The pIC50 [13] was under 4.00, the Activity [14] was 30 - 50% and the “fold change (FC)” value [15] was 2 - 4. The Activity [16] was “Non-Toxic”, the Activity [17] was “Non-Toxic” and the Activity [18] was “Non-Toxic”. For the same compound, the Activity [19] was “Non-Toxic”, the Activity [20] was “Non-Toxic” and the “fold change (FC)” value [21] was 5.3. For the same compound, the Activity [22] was “Non-Toxic” and the Activity [23] was “Non-Toxic”.

Reference: ChEMBL document CHEMBL4024793, “Development of Stem-Cell-Mobilizing Agents Targeting CXCR4 Receptor for Peripheral Blood Stem Cell Transplantation and Beyond” (J Med Chem, 2018)
